Data as given in PubChem BioAssay AID1230 (PCMD, 2008).
The campaign covered roughly 210,000 compounds. About 220 (0.1%) were called active.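 How the source made its calls: active means signal enhancement of 30% or more; inactive means the rest.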 The full list was thinned out, with actives kept by preference.

target: E3 ubiquitin-protein ligase Mdm2 (Homo sapiens) (UniProt Q00987); experiment: increase of MDM2 autoubiquitination reporter luminescence – cell-based, 1536-well, MDM2 E3 ligase inhibitor project, primary screen (AID 1230); settings: cell-based MDM2 ubiquitination luciferase reporter, 2 h; at 5 µM; hits give high values; 0 = plate control, 100 = twice control, blank-subtracted;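 further: luminescence tracks abundance of the self-degrading MDM2-luciferase fusion protein; higher signal means inhibition of MDM2 E3 ligase activity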
Sequence (Q00987 whole entry, looked up, the tested form may be a part): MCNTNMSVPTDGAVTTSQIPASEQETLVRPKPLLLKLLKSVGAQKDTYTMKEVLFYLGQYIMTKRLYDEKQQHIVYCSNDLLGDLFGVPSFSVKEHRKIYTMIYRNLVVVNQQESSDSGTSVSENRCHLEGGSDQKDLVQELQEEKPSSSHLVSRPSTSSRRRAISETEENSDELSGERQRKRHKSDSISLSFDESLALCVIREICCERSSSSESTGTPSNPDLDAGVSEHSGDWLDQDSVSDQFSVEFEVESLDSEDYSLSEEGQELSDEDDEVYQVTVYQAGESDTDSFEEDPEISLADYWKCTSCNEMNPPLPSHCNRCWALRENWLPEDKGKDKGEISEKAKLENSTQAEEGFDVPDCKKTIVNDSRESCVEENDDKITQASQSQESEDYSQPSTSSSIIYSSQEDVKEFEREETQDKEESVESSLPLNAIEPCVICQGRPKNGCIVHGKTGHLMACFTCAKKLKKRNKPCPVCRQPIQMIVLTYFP
Method in brief: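 System: stable MDM2–luciferase fusion reporter cells / Input: 2000 cells seeded into each well / Schedule: 4 h settle plus 2 h compound, 37 °C / Compound: single-point 5 µM / Buffer or medium: cells held in DMEM / Benchmarks: control and blank well means / Evaluation: percent signal gain over controls, blank-subtracted / Measured by: luciferase luminescence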

Row | SMILES | signal enhancement
1 | OCC1(Cc2ccccc2C(F)(F)F)CCN(Cc2ccncc2)CC1 | -8.35% (inactive)
2 | O=C(CCCOc1ccccc1)Nc1cccc(C(=O)O)c1 | -14.6% (inactive)
3 | NC1=NC[C@@H](Cc2ccc(O)cc2)N1CC1CCCCC1 | 7.84% (inactive)
4 | O=C(CCN1C(=O)c2ccccc2C1=O)NNC(=O)c1ccc(Cl)cc1Cl | -8.02% (inactive)
5 | Clc1ccc(CSc2nnc3c(n2)[nH]c2ccccc23)cc1 | -10.6% (inactive)
6 | CC1=NOC(=O)/C1=C\c1ccccc1 | -4.01% (inactive)
7 | CNC(=O)C(NC(=O)c1ccccc1)=C(C)C | -12.3% (inactive)
8 | COc1ccc(COCCN2CCN(S(=O)(=O)c3ccccc3)CCC2=O)cc1 | 16.8% (inactive)
9 | CCN(CC)CCn1c(N)c(S(=O)(=O)c2ccccc2)c2nc3ccccc3nc21 | -7.92% (inactive)
10 | COc1ccc(/C=C/C(=O)Nc2ccc3c(c2)OCCO3)cc1OC | -7.44% (inactive)
11 | Cc1nc(SCC(=O)c2ccccc2)c([N+](=O)[O-])[nH]1 | -9.82% (inactive)
12 | Cn1nccc1NC(=O)Nc1ccc(OC(F)(F)F)cc1 | -5.96% (inactive)
13 | COc1ccc2c(CC(=O)OCC(=O)NC(N)=O)coc2c1 | 0.56% (inactive)
14 | O=c1oc(-c2ccccc2NS(=O)(=O)c2ccc(Cl)cc2)nc2ccccc12 | -16.5% (inactive)
15 | CN(Cc1nc(-c2cnccn2)no1)Cc1n[nH]c2c1CCCCC2 | -8.5% (inactive)
16 | CC(=O)Nc1ccc(OCC(=O)NCc2ccc(C)cc2)cc1 | -12.3% (inactive)
17 | Cc1nnc(C)c2c(C)n(N)c(C)c12 | -11.1% (inactive)
18 | Cc1nc(SCc2ccc(F)cc2)c([N+](=O)[O-])[nH]1 | 30.6% (active)
19 | CNC(=S)NNC(=O)c1oc2nc(-c3ccccc3)cc(-c3ccco3)c2c1N | -16.3% (inactive)
20 | COc1ccc(CCNC(=O)C(=O)Nc2ccc3nc4n(c(=O)c3c2)CCCCC4)cc1OC | 3.62% (inactive)
21 | O=C(Nc1cccc(Cl)c1)Nc1nnc(-c2ccccc2)o1 | -7.54% (inactive)
22 | Cc1cc(C)cc(OCC(=O)NNC(=O)c2cc3ccccc3oc2=O)c1 | 1.34% (inactive)
23 | COc1cc(NC(=O)c2ccc(CNc3c(N4CCCC4)c(=O)c3=O)cc2)cc(OC)c1OC | -5.93% (inactive)
24 | COc1ccc(NC(=S)Nc2ccccc2Cl)cn1 | -15.3% (inactive)

Row | SMILES | signal enhancement
25 | CCN(CCO)C(=S)Nc1cc(C(=O)OC)ccc1C(=O)OC | 3.69% (inactive)
26 | CCc1cc2c(=O)c(-c3nc4ccccc4n3C)c(CCCC(=O)O)oc2cc1OC(=O)C(C)(C)C | 32.3% (active)
27 | O=S(=O)([N-]c1nc2ccccc2nc1-[n+]1ccc(Cc2ccccc2)cc1)c1ccc(Br)s1 | -17.8% (inactive)
28 | CSc1sc(C(=O)NC(=O)NCc2cccnc2)c(C)c1-c1ccon1 | -12.8% (inactive)
29 | O=C(CCS(=O)(=O)Cc1ccccc1F)NCCCN1CCCCC1 | 35.1% (active)
30 | CN(c1ccc(C(=O)NCCC2=CCCCC2)cc1)S(C)(=O)=O | -36.2% (inactive)
31 | Nc1ccc(-c2nnc(-c3ccc(-c4ccccc4)cc3)o2)cc1 | -17.1% (inactive)
32 | CCS(=O)(=O)Nc1cc(C(=O)OC)ccc1C(=O)OC | -8.23% (inactive)
33 | Cc1cccc(C)c1Nc1c(-c2ccccc2O)nc2ncccn12 | -18.4% (inactive)
34 | C/C(=N\NC(=O)c1cccnc1)c1ccc(-c2ccccc2)cc1 | -9.97% (inactive)
35 | OC(c1nnc(-c2ccccc2)o1)c1cccs1 (centres undefined) | 31.9% (active)
36 | N#Cc1ccc(Oc2ccc(C(F)(F)F)cc2NC(=O)c2ccc(F)cc2)cc1 | -13.7% (inactive)
37 | Cc1c(C(=O)N(Cc2ccccc2)Cc2cccnc2)cnn1-c1ccc(F)cc1 | -11.7% (inactive)
38 | COC(=O)c1scc(S(=O)(=O)C(C)(C)C)c1-n1cccc1 | -17% (inactive)
39 | COCCNc1nc(-c2ccccc2)nc2c1oc1ccccc12 | -11.4% (inactive)
40 | Cn1c(=NC(=O)c2ccc3c(c2)OCCO3)sc2cc(S(C)(=O)=O)ccc21 | 37% (active)
41 | COc1ccc(OC)c(-n2c(-c3ccn[nH]3)n[nH]c2=S)c1 | -7.17% (inactive)
42 | Cc1onc(-c2c(Cl)cccc2Cl)c1C(=O)NNC(=O)c1c(-c2c(Cl)cccc2Cl)noc1C | -1.5% (inactive)
43 | CCC/C(C)=N\Nc1nc2c(c(=O)n(C)c(=O)n2C)n1C | -9.83% (inactive)
44 | S=C(NNC(=S)NC1CC2CCC1C2)NC1CC2C=CC1C2 (centres undefined) | -3.28% (inactive)
45 | CC(=O)c1ccc2c(c1)OCCOCCOc1ccc(C(C)=O)cc1OCCOCCO2 | -8.95% (inactive)
46 | CCCN(CCC)c1ccc(C(O)c2nnc(-c3ccccc3)o2)cc1 (centres undefined) | -18.3% (inactive)
47 | COc1ccc(CCNC(=O)C2CC3Cn4c(nc5cc(C)c(C)cc54)C3N2C)cc1 (centres undefined) | 13% (inactive)
48 | CCOc1c(Nc2cccc(Cl)c2)c(=O)c1=O | -2.35% (inactive)

Row | SMILES | signal enhancement
49 | S=c1[nH]nc(-c2cccs2)n1/N=C/c1cn(-c2ccccc2)nc1-c1ccc(Cl)cc1 | -7.25% (inactive)
50 | Cn1ccc(=NC=C(C#N)C#N)c2ccccc21 | 30.3% (active)
51 | CCC(C)(C)NC(=O)C(c1ccc(O)cc1)N(C(=O)Cn1nnc2ccccc21)c1ccc(NC(C)=O)cc1 (centres undefined) | -11.7% (inactive)
52 | CCCSc1ncccc1C(=O)O | -7.45% (inactive)
53 | CCCc1nc2oc3c(=O)[nH]cnc3c2c2c1COC(C)(C)C2 | 1.7% (inactive)
54 | Cc1ccc(/C=N/NC(=S)Nc2cccc(S(=O)(=O)N(C)C)c2)o1 | -13.3% (inactive)
55 | CCCC(=O)Nc1nnc(-c2ccccc2)o1 | -6.24% (inactive)
56 | O=C(O)C#Cc1cccc2ccccc12 | -21.3% (inactive)
57 | COc1ccc(C(=O)Nc2ccc(NC(=O)C(C)C)nc2)cc1 | -20.6% (inactive)
58 | Cn1c2ccc(F)cc2c2nnc(NN)nc21 | -2.02% (inactive)
59 | CCc1ccccc1N1CN(Cc2ccco2)CNC1=S | 2.19% (inactive)
60 | Nc1ccccc1SC(C[N+](=O)[O-])c1ccccc1 (centres undefined) | -3.83% (inactive)
61 | COc1ccc(CNC(=O)C(Cc2ccccc2)n2cccc2)cc1 (centres undefined) | -4.92% (inactive)
62 | CCCCNC(=O)OCCSCCS(=O)(=O)c1ccc(Cl)cc1 | -11.5% (inactive)
63 | Cc1cc([N+](=O)[O-])nn1Cc1ccc(F)cc1 | -10.9% (inactive)
64 | COc1ccc(COCC(O)CN2CCC(C(N)=O)CC2)cc1 (centres undefined) | -1.62% (inactive)
65 | CCOC(=O)/C=C/CN(C(=O)OC(C)(C)C)S(=O)(=O)N1CC=CC1 | 1.19% (inactive)
66 | CCO[C@@H]1OC(C(=O)NC2CC2)=C[C@H](C)[C@H]1CCCO | -12.6% (inactive)
67 | CCOc1ccc(C2NC(=S)NC3=C2CCc2ccccc23)cc1 (centres undefined) | -16.9% (inactive)
68 | Cc1ccc2c(c1)nnc1nnc(SCC(=O)O)n12 | 0.72% (inactive)
69 | Cc1cccc(-[n+]2c(-c3cccc(Br)c3)[nH]c3nc4ccccc4nc32)c1 | -76.7% (inactive)
70 | Nc1nc(Sc2ncccc2[N+](=O)[O-])n[nH]1 | 1.65% (inactive)
71 | O=c1[nH]n(-c2cccc(Cl)c2)c2ncccc12 | -4.4% (inactive)
72 | COc1ccc(/C=C/C(=O)Nc2ccc(C34CC5CC(CC(O)(C5)C3)C4)cc2)cc1OC | 45.6% (active)

Row | SMILES | signal enhancement
73 | CSc1nnc(SCc2nc3sc(C(=O)O)c(C)c3c(=O)[nH]2)s1 | -16.2% (inactive)
74 | CCOC(=O)CNC(=O)CSc1nnnn1-c1cc(C)ccc1C | 16.5% (inactive)
75 | CC(=O)NNC(=O)c1csc(Cc2c(Cl)sc3ccc(Cl)cc23)n1 | -2.59% (inactive)
76 | Cc1cc(OC(=O)c2ccccc2)c([N+](=O)[O-])c(=O)[nH]1 | 39.8% (active)
77 | CCNC(=O)CCc1nc(-c2ccc(C)cc2)no1 | 8.03% (inactive)
78 | O=C(NCCCn1ccnc1)C(=O)NCC1OCCN1S(=O)(=O)c1cc(F)ccc1F (centres undefined) | -1.11% (inactive)
79 | CCCN(c1ccc(C)cc1)c1nc(=O)c2cccnc2s1 | -10% (inactive)
80 | COc1ccccc1NC(=O)c1cc(Cl)nc2ccccc12 | -12.4% (inactive)
81 | CCOC(=O)c1c(NC(=S)NC)sc2c1CCCC2 | -8.08% (inactive)
82 | Cn1cnc([N+](=O)[O-])c1Sc1n[nH]c(N)n1 | -5.56% (inactive)
83 | O=S(=O)(Nc1ccc(OC(F)(F)F)cc1)c1cccc2nonc12 | 7.33% (inactive)
84 | O=C(NCC1CCCO1)c1cc(-c2ccccc2)nc2ccccc12 (centres undefined) | -4.98% (inactive)
85 | Cc1nc2c(ncn2-c2ccccc2)c(=O)n1NC(=O)CN1CCCC1 | -14.3% (inactive)
86 | O=C1CCCCC1C(=O)c1ccccc1 (centres undefined) | -74.7% (inactive)
87 | Cc1ccc(/C=C/C(=O)O)cc1S(=O)(=O)N1CCC(Cc2ccccc2)CC1 | -0.26% (inactive)
88 | COC(=O)C1=C(N)Oc2cc(C)[nH]c(=O)c2C1c1ccc(Cl)cc1 (centres undefined) | -10.2% (inactive)
89 | CN(C)c1cc(-c2ccc(F)cc2)oc(=O)c1Cl | -15.5% (inactive)
90 | Cc1cc(=O)oc2cc(OCCC[n+]3ccccc3)ccc12 | -9.35% (inactive)
91 | COC(=O)N(NC(=O)C(O)(C(C)C)C(C)C)c1ccccc1 | -12.4% (inactive)
92 | Cc1cc(C)nc(S/C=C/C(=O)c2ccccc2)n1 | 45.8% (active)
93 | Cc1cc(Nc2ccc(N3CCOCC3)cc2)c2cccc(C)c2n1 | 5.92% (inactive)
94 | Cc1cccc(N(C)C(=O)c2cc3c(=O)[nH]c4ccc(C)cc4c3s2)c1 | 2.91% (inactive)
